In PubChem BioAssay AID434971 (Sanford-Burnham Center for Chemical Genomics, 2010):
About 510 (4.6%) of roughly 11,000 compounds were called active.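 Rule for the calls: active = inhibition of at least 40% at 10 µM in either of the two replicates; inactive = the rest.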 Shown is part of a subset that was picked to be rich in actives.

System: intestinal alkaline phosphatase [Mus musculus]
Assay: mouse intestinal phosphatase enzyme inhibition – biochemical, luminescence, single concentration, confirmation (AID 434971);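 note: plate controls were DMSO wells with enzyme for no effect and buffer wells lacking enzyme for full effect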
Details: purified mouse IAP, CDP-Star luminescence, 30 min; at 10 µM; hits give high values
Method in brief: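 System: mouse IAP enzyme; medium: DEA buffer containing ZnCl2 and MgCl2; also added: CDP-Star as the luminogenic phosphatase substrate; dosing: test compound delivered in DMSO; timing: 30 min enzyme-substrate-compound incubation at room temperature; detection: luminescence from CDP-Star dephosphorylation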

Q: With `O=C1NC(=O)N(Cc2ccco2)C(=O)/C1=C\c1ccc(-c2ccc(F)cc2)o1` as the compound, how does the inhibition read?
A: 83.5% (active)

Q: How did the inhibition turn out when `Cc1cc(C)cc(NC(=S)NC2CC3CCCC(C2)N3Cc2cccs2)c1` (centres undefined) was run?
A: -150% (inactive)

Q: For `O=C1NC(=O)N(Cc2ccco2)C(=O)/C1=C\c1cccn1CCOc1ccccc1`, which inhibition is on record?
A: 50.6% (active)

Q: Which inhibition does the source give for `COc1ccc(N2C(=O)/C(=C/c3ccco3)C(=O)NC2=S)cc1` here?
A: 43.2% (active)
